The list is not random: actives were taken first. Their share in the collection is about 2%.
Rev-erbA mod – Rev-erb alpha (human) modulation | activity, % at 10 µM | Rev-erbα–FITC-DNA binding, fluorescence polarization, 90 min | actives 0.79% (n = 370,000) | P20393;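 active = activity above about 14%, limit read from the data; passing the limit was not always enough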;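 note: 0% = DMSO wells with 35 nM protein and 100% = DMSO wells with 750 nM protein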
NR2E3 ag-1 – activates human photoreceptor nuclear receptor NR2E3 | Q9Y5X4 | GST-NR2E3/biotin-RetCOR TR-FRET, 1536-well | inhibition of corepressor binding, % at 4.78 µM | actives 0.12% (n = 320,000);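 active = percent inhibition above the cutoff of mean plus 3 SD of all tested compounds, set per screening campaign, cut at about 20% in these data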;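 note: 0% = DMSO wells and 100% = biotin wells as full block of FRET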
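System: GST-tagged NR2E3 plus biotinylated RetCOR corepressor; Buffer or medium: pH 7.5 Tris-based buffer; Probe or stimulus: RetCOR corepressor, biotinylated, 7 nM; Doses: compound at 4.8 µM, single dose; Schedule: 5 h incubation at 4 °C; Technique: time-resolved FRET; Evaluation: percent inhibition of TR-FRET ratio; Replication: one well per compound, singlicate testing.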
NR2E3 ag-2 – agonists of human NR2E3 nuclear receptor | CHO-S Gal4-NCOR/VP16-NR2E3 two-hybrid, luciferase | AID 602229 | actives 0.35% (n = 360,000) | inhibition of corepressor binding, % at 3.98 µM | Q9Y5X4;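 active = inhibition above the mean of all tested compounds plus 3 SD, cut at about 70% in these data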;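 note: 0% = DMSO with NR2E3 transfected cells and 100% = cells lacking NR2E3 construct; higher means lower luciferase signal from less NR2E3 corepressor binding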
PG9 binder – small molecules binding HIV-1 gp120 antibody PG9; actives 0.43% (n = 360,000); inhibition, % at 6.7 µM; TR-FRET gp120-PG9 antibody binding; in the data active = inhibition above about 8.5%
Neddylation inh – inhibitors of human cullin neddylation; P61081+Q13564; calls only at 25 µM; actives 0.58% (n = 360,000); TR-FRET cullin neddylation, biochemical; in the data active = inhibition above about 36%
Target sequence (P61081 whole entry, looked up): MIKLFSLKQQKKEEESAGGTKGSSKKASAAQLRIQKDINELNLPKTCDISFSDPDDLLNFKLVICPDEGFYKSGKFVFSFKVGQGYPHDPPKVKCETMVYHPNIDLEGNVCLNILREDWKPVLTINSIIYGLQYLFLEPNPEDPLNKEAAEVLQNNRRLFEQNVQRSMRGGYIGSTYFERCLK
Target sequence (Q13564 whole entry, looked up): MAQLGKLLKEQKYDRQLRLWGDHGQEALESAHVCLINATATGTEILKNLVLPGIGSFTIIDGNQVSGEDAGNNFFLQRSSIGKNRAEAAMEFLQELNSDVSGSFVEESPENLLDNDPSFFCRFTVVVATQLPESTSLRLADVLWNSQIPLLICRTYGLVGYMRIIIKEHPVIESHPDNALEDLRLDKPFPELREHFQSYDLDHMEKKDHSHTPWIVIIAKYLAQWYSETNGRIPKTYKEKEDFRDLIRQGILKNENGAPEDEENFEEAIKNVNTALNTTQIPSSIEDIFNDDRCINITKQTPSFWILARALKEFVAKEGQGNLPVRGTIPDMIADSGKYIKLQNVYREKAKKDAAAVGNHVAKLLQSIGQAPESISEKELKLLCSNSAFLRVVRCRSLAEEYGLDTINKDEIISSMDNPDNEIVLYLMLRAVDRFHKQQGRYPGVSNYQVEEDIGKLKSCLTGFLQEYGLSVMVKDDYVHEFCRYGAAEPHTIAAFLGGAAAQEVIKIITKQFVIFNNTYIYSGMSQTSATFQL
Neddyl conf – cullin neddylation inhibition, confirmation; shares compounds with Neddylation inh; AID 652217; calls only at 25 µM; actives 13% (n = 1,800); TR-FRET cullin neddylation biochemical assay; in the data active = inhibition above about 40%;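 note: neddylation substrate is the cullin 1 ring ligase complex with SKP2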
The depositor's hits bear a star; i = inactive; x = not tested or not shown; + = active, no number.

SMILES | Rev-erbA mod | NR2E3 ag-1 | NR2E3 ag-2 | PG9 binder | Neddylation inh | Neddyl conf
COc1ccc(NC(=O)c2ccc(-c3ccc(C(C)=O)cc3)o2)cn1 | -1 | 3 | -96 | -3 | + | i
O=C(NC1CCCC1)c1cc2nc(-c3ccco3)cc(C(F)(F)F)n2n1 | 0 | 1 | -3 | -1 | + | i
CN1[C@H](Cc2ccccc2)COc2cccc(N3CCCC3)c2S1(=O)=O | 4 | x | x | x | x | x
CC1=CS/C(=C(/C#N)C(=O)NCc2ccco2)N1c1ccccc1 | -8 | 5 | -21 | 3 | i | x
COc1ccc(C=O)cc1CSc1ccccn1 | 1 | -1 | -17 | -2 | i | x
COc1cc(OC)cc(C(=O)NCC(=O)OCC(=O)/C=C2/N(C)c3ccccc3C2(C)C)c1 | -5 | 3 | -22 | -1 | + | i
Cc1cc2n(n1)C(c1ccc(O)cc1)Nc1ccccc1-2 (stereo not given) | 1 | -1 | 15 | -2 | + | i
c1ccc2c(c1)c1c(c3ccccc32)CN2CCCC2C1 (stereo not given) | -4 | x | 9 | 0 | + | i
C=CCOc1c(CNc2cccc(C(=O)O)c2)cccc1OCC | 3 | 2 | -10 | -1 | + | i
N#Cc1c(NC(=O)c2ccccc2Cl)n(Cc2ccccc2)c2nc3ccccc3nc12 | 1 | 3 | 87* | -2 | i | x
CCc1cc2c(=O)c(-c3nc4ccccc4n3C)c(C)oc2cc1OC(C)=O | -4 | 0 | -5 | -2 | + | i
Cc1ccc(Cn2c(=N)c(C(=O)NCCN3CCOCC3)cc3c(=O)n4ccccc4nc32)cc1 | -3 | 2 | -26 | 2 | + | +
Cc1cc(OC(C)CCN2CCC(C(O)(c3ccccc3)c3ccccc3)CC2)ccc1Br (stereo not given) | -2 | x | x | x | x | x
CC(=O)c1cc2c(cc1NC(=O)CSc1nc3ccccc3[nH]1)OCO2 | x | 1 | x | x | x | x
CCOC(=O)c1sc(NC(=O)c2ccc(=O)[nH]c2)nc1C | -1 | -1 | -25 | -1 | i | x
O=C(c1cnn2c(C(F)(F)F)cc(-c3ccccc3)nc12)N1CCCCC1c1cccnc1 (stereo not given) | -7 | 3 | 0 | -1 | i | x
COc1ccc(/C(C)=N\NC(=O)c2ccco2)cc1 | -4 | x | x | x | x | x
CCC1(C)Cc2ccccc2-c2nc(SCC(N)=O)[nH]c(=O)c21 (stereo not given) | 0 | -2 | 0 | -1 | i | x
COCCNC(=O)C1CCCN(C(=O)c2sccc2C)CC1 (stereo not given) | 2 | x | -18 | -1 | i | x
COC(=O)C1=C(C)NC2=C(C(=O)CC(C)(C)C2)C1c1cnn(C)c1C (stereo not given) | 0 | -1 | -14 | -2 | + | x
Cc1cccc(OCCNC(=O)CCc2ccccc2)c1 | -4 | 4 | 12 | 1 | i | x
NNC(=S)NC1CC2CC1C1C=CCC21 (stereo not given) | -6 | 2 | 36 | 0 | i | x
Cc1ccc(-c2cc3nc(C)cc(C)n3n2)cc1 | -8 | -3 | -119 | -1 | + | i
CCCN1CCC2(CC1)C(C#N)=C(N)Oc1c2sc2nc(C)cc(C)c12 | 2 | -3 | -14 | -1 | i | x
CC(C)C[C@@H]1COc2cc(Br)ccc2S(=O)(=O)N1Cc1cn(CCC2OCCO2)nn1 | 8 | x | x | x | x | x
SMILES | Rev-erbA mod | NR2E3 ag-1 | NR2E3 ag-2 | PG9 binder | Neddylation inh | Neddyl conf
CCN(CC)c1nc2ccccc2nc1C(C#N)C(=O)NCCCOC (stereo not given) | -3 | 0 | 3 | -1 | x | x
COc1ccc2oc(C(=O)OCC(=O)N(C)CC(=O)Nc3ccc(C)cc3)c(C)c2c1 | 1 | 1 | 30 | 1 | + | x
COc1cc(F)ccc1-c1cc(C(=O)Nc2ccc(NC(C)=O)cc2)[nH]n1 | -6 | x | -45 | -1 | + | +
Cc1[nH]nc2c1C(c1ccc(O)cc1)C1=C(CC(C)(C)CC1=O)N2 (stereo not given) | -6 | -1 | 21 | 0 | + | i
Cc1cc(=O)oc2cc(OCC(=O)N3CCCC3)ccc12 | 4 | x | -24 | 1 | + | i
COc1ccc(C)c2sc(=NC(=O)c3ccc(C(C)=O)cc3)n(C)c12 | 5 | -1 | -86 | 1 | i | x
COc1ccc(C)cc1NC(=O)c1nn(-c2ccccc2)cc1OC | 3 | 2 | 5 | -4 | + | i
COc1cccc(C(=O)CSc2nnc(-c3cccs3)o2)c1 | -1 | 3 | -14 | -4 | i | x
Cc1cccc(CS(=O)(=O)c2ncc(Cl)c(C(=O)Nc3nnc(C(C)C)s3)n2)c1 | x | 2 | 37 | x | i | x
CCOc1ccc(C2NC(=O)c3ccccc3O2)cc1OCC (stereo not given) | 5 | -2 | 4 | -1 | + | i
COc1ccc(S(=O)(=O)N2CCOCC2)cc1NC(=O)C1CC(=O)N(c2ccc3c(c2)OCCO3)C1 (stereo not given) | 6 | x | -36 | 0 | i | x
C[C@@H]1CN([C@H](C)CO)C(=O)CCCn2cc(nn2)CO[C@H]1CN(C)C(=O)Nc1cccc(F)c1 | 0 | x | -41 | -3 | i | x
COc1ccc(OC)c(NC=C2C(=O)OC3(CCCCC3)OC2=O)c1 | -4 | 3 | -11 | 0 | + | i
COc1ccc(N2C(=NC(=O)c3ccccc3)SC3CS(=O)(=O)CC32)cc1 (stereo not given) | 4 | 2 | 7 | -2 | i | x
c1ccc(-c2nc3cc4ccccc4cc3[nH]2)nc1 | -3 | -3 | -64 | -3 | + | x
COc1cccc(NC(=S)N/N=C2\CC(C)(C)Oc3ccc(O)cc32)c1 | 3 | 1 | -13 | -4 | + | i
C[C@H]1[C@H](c2ccccc2)Oc2cccc(NCCc3ccccc3)c2S(=O)(=O)N1Cc1ccc(F)cc1 | -1 | x | x | -1 | x | x
COc1ccc2nc3c(nc2c1)CCCC3 | 2 | 6 | -6 | 1 | + | +
CCOc1ccccc1N(CC(=O)N1CCN(Cc2ccccc2)CC1)S(=O)(=O)c1ccccc1 | 1 | x | 10 | 2 | i | x
COc1ccc(C(CCN2CCOCC2)c2c(OC)cc(OC)c3c(-c4ccccc4)cc(=O)oc23)cc1 (stereo not given) | 1 | x | 21 | -2 | + | i
Nc1c(C(=O)Nc2ccc3c(c2)OCCO3)nnn1Cc1cccc(F)c1 | 0 | 2 | 10 | 3 | + | i
Oc1ccc2ccccc2c1C=Nn1c(-c2n[nH]c3c2CCC3)n[nH]c1=S | -1 | x | x | x | x | x
COc1ccc(NS(=O)(=O)c2cccc(C(=O)N/N=C/c3cn(-c4ccccc4)nc3-c3ccccc3)c2)cc1 | -5 | 3 | 6 | -1 | i | x
